The list is not random: actives were taken first. Their share in the collection is about 1.1%.
TNAP act hi DEA = increases human TNAP activity under high phosphate acceptor concentration; purified TNAP, CDP-star luminescence, 1 M DEA, 30 min; hits give high values; 0 = EDTA background, 1 = DMSO-only activity; activation factor at 20 µM; 200,000 tested, under 10 active; AID 1136;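 active = activation factor at least 2 at 20 µM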
Target sequence (P05186 whole entry, looked up): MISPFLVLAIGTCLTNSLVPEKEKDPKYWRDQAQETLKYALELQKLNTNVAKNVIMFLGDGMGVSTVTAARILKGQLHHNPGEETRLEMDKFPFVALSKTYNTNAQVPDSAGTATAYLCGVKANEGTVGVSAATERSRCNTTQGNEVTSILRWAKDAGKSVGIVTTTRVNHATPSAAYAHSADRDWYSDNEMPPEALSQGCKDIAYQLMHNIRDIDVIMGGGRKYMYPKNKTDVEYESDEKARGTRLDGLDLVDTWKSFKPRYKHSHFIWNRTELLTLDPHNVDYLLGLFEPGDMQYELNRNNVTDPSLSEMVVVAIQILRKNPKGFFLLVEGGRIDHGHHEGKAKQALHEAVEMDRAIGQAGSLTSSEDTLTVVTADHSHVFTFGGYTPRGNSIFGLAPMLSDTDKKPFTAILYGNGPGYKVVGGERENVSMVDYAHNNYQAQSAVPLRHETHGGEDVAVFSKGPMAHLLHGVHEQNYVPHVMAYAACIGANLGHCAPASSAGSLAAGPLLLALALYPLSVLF
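Test system – human TNAP · Doses – 20 µM single point · Incubation – 30 min, room temperature · Signal – luminescent substrate turnover signal · Read-out basis – activation factor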
S1P4 antagonist = antagonists of human S1P4 receptor | O95977 | S1P4-expressing cells, antagonist mode, reporter read-out | inhibition, % at 4.98 µM | 220,000 compounds, 0.26% hits | AID 1510; in the data active = inhibition above about 29%;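 note: 0% = wells stimulated with agonist and 100% = vehicle wells without agonist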
S1P3 antag = blocks the human S1P3 receptor; CHO S1P3 NFAT-BLA reporter, FRET fluorescence, antagonist mode; inhibition, % at 4.98 µM; 170,000 compounds, 0.27% hits; AID 485;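 active = inhibition above the plate cutoff, the mean inhibition of test wells on that plate plus 3 SD, cut at about 28% in these data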;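 note: cells challenged with S1P at its EC80 of 0.8 µM; blue over green emission ratio from cleaved BLA substrate after 4 h stimulation; 0% = S1P-stimulated wells and 100% = unstimulated DMSO-only wells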
S1P4 ag = human S1P4 receptor agonism. O95977. S1P4-expressing cell line, agonist reporter assay. activation, % at 4.98 µM. 220,000 compounds, 0.35% hits. AID 1509; in the data active = activation above about 11%;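 note: 0% = DMSO vehicle and 100% = reference agonist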
TNAP inh noacc = blocks human TNAP activity with no phosphate acceptor present; purified TNAP, CDP-star luminescence, 30 min; inhibition, % at 20 µM; 200,000 compounds, 0.26% hits;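 active = tissue-nonspecific alkaline phosphatase inhibition above about 50% at 20 µM in the single-dose screen, limit read from the data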;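 note: 0% = DMSO negative control and 100% = EDTA positive control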
TNAP inh hi DEA = inhibitors of human TNAP at high phosphate acceptor concentration | 200,000 compounds, 0.03% hits | inhibition, % at 20 µM | AID 1135 | purified TNAP, CDP-star luminescence, 1 M DEA;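 active = over 50% inhibition of tissue-nonspecific alkaline phosphatase at 20 µM in the single-dose screen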;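 note: plate controls were DMSO wells for no effect and EDTA-quenched wells as full inhibition for full effect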
S1P4 agonist cf = confirmation of human S1P4 receptor agonists; shares compounds with S1P4 ag; S1P4 agonist cell-based reporter assay; activation, % at 4.98 µM; 740 compounds, 7% hits; AID 1523; in the data active = activation above about 12%;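 note: 0% = vehicle and 100% = full reference agonist response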
S1P1 ag = human S1P1 agonism as S1P4 agonist counter-screen | shares compounds with S1P4 ag | S1P1 agonist cell-based assay, activation | activation, % at 4.98 µM | 740 compounds, 4% hits | AID 1563; in the data active = activation above about 21%;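 note: 0% = vehicle wells and 100% = reference agonist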
The depositor's hits bear a star; nt = no result shown.

SMILES | TNAP act hi DEA | S1P4 antagonist | S1P3 antag | S1P4 ag | TNAP inh noacc | TNAP inh hi DEA | S1P4 agonist cf | S1P1 ag
COc1ccc(C(=O)Nc2sc3c(c2C#N)CCN(C(C)=O)C3)cc1 | 1 | 3 | 9 | 1 | -12 | -5 | nt | nt
COc1cccc(C2=NOC(C(=O)Nc3cccnc3Cl)C2)c1 (configuration not stated) | 1.1 | -9 | -24 | 0 | -12 | -7 | nt | nt
Clc1ccc(C2=NN(c3ccccc3)C(c3ccco3)C2)cc1 (configuration not stated) | nt | -20 | -18 | 20* | nt | nt | 14* | 30*
NC(=S)N=Nc1c(O)[nH]c2c(Br)cc(Br)cc12 | 0.9 | 4 | -22 | -1 | -16 | 13 | nt | nt
CCOc1cc(CNCCSc2nnnn2C)cc(Br)c1OCc1ccc(F)cc1 | 1 | 1 | 10 | 41* | -17 | -3 | -1 | -10
O=C(Nc1cccc2ccccc12)c1ccccc1 | nt | 7 | -6 | 0 | nt | nt | nt | nt
CCN(N)C(=S)Nc1ccc(F)cc1 | 1.1 | 4 | -1 | 33* | -20 | -6 | -1 | -8
CCNC(=S)N(CCc1cccc(C)c1)Cc1cc2cc(OC)c(OC)cc2[nH]c1=O | 1 | -2 | -2 | 51* | -13 | 2 | -1 | -4
Cc1ccc2[nH]c(O)c(N=NC(N)=S)c2c1 | nt | 14 | -7 | 1 | nt | nt | nt | nt
O=Cc1ccnc(-c2ccc(OC(=O)c3ccco3)cc2)n1 | 1 | -3 | -14 | 1 | -4 | -2 | nt | nt
COc1ccc(S(=O)(=O)n2nc(C)cc2C)c(C)c1C | 1 | 0 | nt | 48* | -1 | -3 | -2 | -4
CCNC(=S)NNC(=O)c1cc(C)nc2ccccc12 | 1 | -5 | -8 | 44* | -70 | -4 | -1 | 2
N#CCCn1cc(/C=N/NC(N)=S)c(-c2ccc(Br)cc2)n1 | 1 | 1 | -15 | -1 | -29 | 0 | nt | nt
C=CCNC(=S)NNC(=O)C(CCCC)CC(O)COCC(C)C (configuration not stated) | nt | -3 | -13 | 0 | nt | nt | nt | nt
O=C(CN1c2ccccc2Sc2ccccc21)NNC(=S)Nc1ccc(Cl)cc1 | nt | 1 | -5 | 94* | nt | nt | -1 | -4
O=[N+]([O-])c1ccc2c(c1)CNc1ccccc1O2 | 1.1 | -2 | 1 | 33* | -15 | -6 | -2 | 3
COc1ccc(CNC(=S)NC2CCCC2)cc1 | 1 | -3 | 7 | 11* | -17 | -4 | -2 | -9
COc1cc(Br)cc(C=Nc2cccc(C(F)(F)F)c2)c1O | 1 | -15 | -6 | 13* | -9 | -2 | 0 | 2
C=CCn1c(=O)c(C#N)cc2c(=O)n3ccccc3nc21 | 1 | -15 | -13 | 11* | -9 | -1 | 12* | 31*
Cc1nn(Cc2ccc(Cl)c(Cl)c2)c(C)c1NC(=O)c1cc(-c2ccc3c(c2)OCO3)on1 | 1 | 11 | 41 | 22* | 0 | 1 | -2 | -2
O=C(N/C(=C\c1ccc(Br)cc1)C(=O)N1CCCC1)c1cccs1 | 1 | 6 | -22 | -1 | -9 | -2 | nt | nt
Cc1c(Br)c(=O)oc2c(Br)c(O)ccc12 | 1 | 6 | -20 | 4 | -13 | -1 | nt | nt
CCOC(=O)C1=C(C)NC(=O)/C1=C\N(C)C | 1 | -2 | -15 | -1 | -6 | -2 | nt | nt
C=CCn1c(=O)/c(=C2/Sc3cc(OC)ccc3N2C)s/c1=C1\C(=O)N(CC)C(=S)N1C | 0.8 | 5 | 10 | 3 | 26 | 24 | nt | nt
O=C(CCC1CCCCC1)Nc1nccs1 | 1 | -4 | -9 | 126* | -7 | -1 | -1 | -2
SMILES | TNAP act hi DEA | S1P4 antagonist | S1P3 antag | S1P4 ag | TNAP inh noacc | TNAP inh hi DEA | S1P4 agonist cf | S1P1 ag
Fc1ccc(-c2nnc(SCc3cccnc3)o2)cc1 | 1 | -9 | 4 | 0 | -2 | -3 | nt | nt
O=C(N/N=C1\CCCc2ccccc21)c1ccc([N+](=O)[O-])cc1 | 1 | -13 | nt | 12* | -9 | 2 | -3 | 0
CC(=O)OCC1(C)CN(c2ccccc2)N(C(=O)c2ccc(C(C)(C)C)cc2)C1=O (configuration not stated) | 0.9 | 3 | -3 | 25* | 3 | 5 | -2 | -5
CCN(CC)S(=O)(=O)c1ccc(OC)c(NC(=O)/C=C/c2ccco2)c1 | nt | -24 | 14 | 0 | nt | nt | nt | nt
N#Cc1ccc(CSc2nnc(-c3cccnc3)o2)cc1 | 1 | -15 | -16 | 65* | 0 | -1 | -3 | -5
COc1cc(CNCCSc2nnnn2C)cc(Br)c1OCc1ccc(F)cc1 | 1 | -12 | nt | -3 | -6 | -4 | nt | nt
CCOC(=O)c1ccc(NC(=O)CCc2nc(-c3ccccc3Cl)no2)cc1 | 1 | 2 | -6 | 12* | -7 | -2 | -2 | 0
CC(C)(C)S(=O)(=O)/C(C#N)=N/Nc1ccc(Cl)cc1 | 1 | 4 | -13 | -1 | -3 | -1 | nt | nt
O=C(CSCc1ccc(Cl)cc1)Nc1ccc(S(=O)(=O)N2CCCCCC2)cc1 | 1 | -11 | -12 | 15* | -31 | -5 | -3 | -5
CCc1cccc(CC)c1NC(=O)COC(=O)c1ccc2c(c1)S(=O)(=O)c1ccccc1C2=O | 1 | -21 | -2 | 12* | -1 | 2 | -1 | 0
COc1ccc2cc3cc(C(=O)NCc4ccc5c(c4)OCO5)oc3nc2c1 | 1 | -31 | -7 | 0 | -3 | 0 | nt | nt
COCCn1c(=O)sc2ccccc2c1=O | 1 | -18 | -12 | 27* | -1 | 0 | -1 | -2
Cc1ccc(C(=O)Nc2ccc3c(c2)nc2n3CCSC2)cc1 | 1.1 | 1 | 8 | 1 | 26 | -6 | nt | nt
COC(=O)CNC(=O)COC(=O)c1cc(SC)ccc1Cl | 1.1 | -12 | -8 | 1 | -10 | -9 | nt | nt
COc1ccc(Cn2c(=O)sc3ccccc3c2=O)cc1 | 1 | 12 | 4 | 0 | -5 | 0 | nt | nt
CCOc1ccc(S(=O)(=O)NCc2ccccc2)cc1C(N)=O | 1 | 0 | -15 | 11* | -10 | -3 | -2 | 0
CN(C)/C=C/C(=O)C(F)(F)F | 1 | 2 | -9 | 2 | 2 | 1 | nt | nt
N#CCC(CNc1ncc(C(F)(F)F)cc1Cl)OC(=O)c1cccc(C(F)(F)F)c1 (configuration not stated) | 1 | 1 | nt | 16* | -3 | 2 | -2 | 5

Assay outcomes deposited in PubChem by several laboratories.
